KCNK9 inh: inhibitors of human KCNK9 two-pore domain potassium channel | B-score at 10 µM | HEK293 KCNK9, FluxOR thallium flux fluorescence; stronger effect = lower value | actives 1.2% (n = 310,000);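 active = ratio B-score over 3 SD below the library mean, with starting fluorescence within 5 SD of its mean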;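 note: negative B-score means less thallium flux so channel inhibition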
Target sequence (Q9NPC2 whole entry, looked up, the tested form may be a part): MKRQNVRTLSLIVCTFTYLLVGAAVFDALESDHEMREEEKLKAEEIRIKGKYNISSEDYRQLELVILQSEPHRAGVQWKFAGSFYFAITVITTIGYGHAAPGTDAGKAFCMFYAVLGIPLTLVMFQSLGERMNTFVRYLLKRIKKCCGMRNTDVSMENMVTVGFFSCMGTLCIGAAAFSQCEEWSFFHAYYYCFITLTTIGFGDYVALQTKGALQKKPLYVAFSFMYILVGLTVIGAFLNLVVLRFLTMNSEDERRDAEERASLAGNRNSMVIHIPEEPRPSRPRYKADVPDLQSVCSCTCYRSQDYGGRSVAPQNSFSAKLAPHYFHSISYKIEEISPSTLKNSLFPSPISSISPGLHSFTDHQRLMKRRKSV
KCNQ1 inh: blocks the human KCNQ1 potassium channel | B-score at 10 µM | AID 2642 | actives 1.3% (n = 310,000) | CHO-K1 KCNQ1, FluxOR thallium flux fluorescence; stronger effect = higher value;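 active = compounds whose thallium flux B-score, printed positive for inhibition, exceeds three library SD while starting fluorescence stays within three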;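 note: channel opened by potassium depolarization with thallium stimulus after 20 min compound exposure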
KCNQ1 pot: potentiators or activators of human KCNQ1 potassium channel | actives 0.35% (n = 310,000) | CHO-K1 KCNQ1, thallium flux FluxOR fluorescence; stronger effect = higher value | B-score at 10 µM | AID 2648;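 active = fluorescence ratio B-score, a plate-corrected score, at least three library SD, with initial intensity B-score within 5 SD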
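Schedule – 37 °C overnight plating, 90-min dark dye load, 20-min compound pretreatment · System – stable KCNQ1 CHO-K1 line · Probe or stimulus – thallium- and potassium-containing depolarizing buffer · Measured by – kinetic FluxOR fluorescence, 10 s baseline plus 110 s post-stimulus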
Cl transport mod: KCC2 (human) Cl- transport modulation; Q9H2X9; KCC2 cells, thallium flux FluoZin-2 fluorescence; B-score of Tl+ flux slope (higher = more flux/activation; lower = inhibition) at 10 µM; actives 2.2% (n = 190,000);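 active = thallium flux slope and its plate-corrected score both differing from the plate sample mean at a set confidence after two filtering rounds, in either direction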;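 note: slope of fluorescence scaled to starting intensity during 10 to 20 s after thallium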
KCNK3 inh: human KCNK3 channel inhibition, primary screen | AID 602410 | CHO-KCNK3 thallium flux, FluxOR fluorescence; stronger effect = lower value | actives 0.84% (n = 340,000) | B-score at 10 µM;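 active = B-score under library mean minus 4 SD, starting fluorescence ratio at most library mean plus 5 SD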;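 note: more negative B-score means stronger inhibition of thallium flux through KCNK3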
hERG rescue: compounds protecting human hERG from proarrhythmic drug block; AID 1511; CHO-hERG, FluxOR thallium flux, dofetilide IC70 present; Q12809; actives 0.51% (n = 310,000); activation (rescue from dofetilide block), less the hit threshold, % at 10 µM;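 active = activation above the mean of controls blocked by dofetilide plus 5 SD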;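 note: thallium influx through hERG after potassium depolarization seen as dye fluorescence rise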
* marks the source's active call; other numbers are inactive results; i = inactive; / = not tested or not shown. Sampled rows, rich in hits. Any-hit rate of the full collection: about 4.1%.

SMILES | KCNK9 inh | KCNQ1 inh | KCNQ1 pot | Cl transport mod | KCNK3 inh | hERG rescue
Cc1ccc(C)c(OCc2cc(C(=O)NC3CCOC(C)(C)C3)no2)c1 (stereo not given) | i | i | i | / | i | -9
CCCCN(C)C(=O)CCCc1c[nH]c2ccccc12 | -7.8* | i | i | -0.55 | i | -9
Cn1c(C(=O)N2CCCC(C(=O)NCCN3CCOCC3)C2)cc2sccc21 (stereo not given) | i | i | i | 0.79 | i | 7.3*
CC(c1ccccc1)n1c(-c2ccc(Cl)cc2)n[nH]c1=S (stereo not given) | i | i | i | / | i | 7.8*
Cc1cc(C)c2c(=O)[nH][nH]c2n1 | / | / | / | / | i | /
CC(C)NC(=O)C1CCN(C(=O)c2cc3sccc3n2Cc2ccc(F)cc2)CC1 | i | i | i | -0.6 | i | 5.0*
Nc1nc(CSc2nnnn2-c2ccccc2)nc(N2CCCc3ccccc32)n1 | / | / | / | -0.67 | -10* | /
CCN(CC)CCc1nc(-c2ccccc2)no1 | / | / | / | / | i | /
COc1cccc(NC(=S)N(CCc2c(C)[nH]c3ccccc23)Cc2cccs2)c1 | / | / | / | 0.83 | -9.2* | /
Cc1cc(C)c2sc(N(CCCN(C)C)C(=O)c3ccc(S(=O)(=O)N4CCCc5ccccc54)cc3)nc2c1 | i | 6* | i | / | i | -17
COc1ccc(/C=N/NC(=O)c2cccnc2)cc1CN1CCN(c2ccc(F)cc2)CC1 | i | i | i | -0.12 | i | -12
CC(=O)c1ccc(OCCCC(=O)N2CCN(S(=O)(=O)c3ccc(C)cc3C)CC2)cc1 | i | i | i | / | i | -12
Cc1ccccc1-c1nnc(SCC(=O)N2CCCC2)o1 | i | i | i | / | i | -4
O=C(Nc1ccc([N+](=O)[O-])cc1)/C(=C/c1cccc([N+](=O)[O-])c1)NC(=O)C1CCCCC1 | -6.9* | i | i | 0.2 | i | -4
CCN(CC)c1nc(C(F)(F)F)nc2c1nnn2Cc1ccccc1 | i | 6* | i | / | i | -6
OC1(c2cccc(C(F)(F)F)c2)CCN(c2ccc(-c3ccccc3)nn2)CC1 | / | / | / | 0.0057 | i | /
CC(=O)Nc1ccc(S(=O)(=O)Nc2ccccc2C(=O)N2CCCCC2)cc1 | i | i | i | / | i | -4
O=C(Oc1ccc(Br)cc1C(=S)N1CCOCC1)c1ccccc1 | -8* | i | i | / | i | -6
NNC(=O)CNc1ccccc1Cl | i | i | i | 0.46 | i | 5.6*
CCC1CN(C(=O)N2CCC(C(=O)NCCc3ccccc3OC)CC2)c2ccccc2O1 (stereo not given) | i | i | i | / | i | -16
CCOC(=O)c1cc2c(=O)n3ccccc3nc2n(Cc2ccco2)c1=NC(=O)c1cccnc1 | i | 7* | i | / | i | -23
O=S(=O)(NCC(c1ccco1)N1CCN(c2ccccc2F)CC1)c1ccccc1 (stereo not given) | -6.9* | i | i | -0.00076 | i | -11
Cc1ccc(C)c(OCCC(=O)OCc2csc(CC(=O)Nc3ccccc3C)n2)c1 | / | / | / | / | i | /
COC(=O)c1sc(NC(=S)NC(=O)c2cccc(C)c2)nc1C | i | i | i | 18* | i | 6.2*
CCCc1cc(-c2n[nH]c(=S)n2CC(C)C)cs1 | i | i | i | 16* | i | 3
SMILES | KCNK9 inh | KCNQ1 inh | KCNQ1 pot | Cl transport mod | KCNK3 inh | hERG rescue
CCC(C)(C)N(C(=O)CCC(=O)Nc1cc(C)on1)C(C(=O)NC(C)(C)C)c1ccc(OC)cc1 (stereo not given) | i | i | i | / | i | -7
O=C(COC(=O)CC(c1ccccc1)c1ccccc1)Nc1ccc(F)c(F)c1 | i | 6* | i | -0.89 | / | -18
O=C1NC(=O)/C(=C/c2cccc3ccccc23)S1 | i | 6* | i | / | i | -4
CC(=O)OCC1O[C@@H](O[C@@H]2C[C@H]3C(C)(C)[C@H](OC(C)=O)CC[C@]3(C)[C@H]3CC[C@]45C[C@]4(CC[C@H]5[C@@H](C)C[C@@H](O)[C@H](O)C(C)(C)O)[C@@]32C)[C@H](O)[C@@H](O)[C@@H]1O (stereo not given in full) | i | i | i | 1.4 | / | 6.5*
CC(=O)n1cc(CO)c2ccccc21 | i | i | i | / | i | -9
CC1(CNC(=O)C(=O)NCC2(C)CO2)CO1 (stereo not given) | / | / | / | / | i | /
O=C(N=Nc1c(O)[nH]c2ccccc12)Nc1ccccc1 | / | / | / | / | i | /
CCCc1ccc(C2=Nn3c(nnc3C(C)C)SC2)cc1 | i | i | i | / | i | -9
O=C(Nn1c(-c2ccc(Br)cc2)nc2ccccc2c1=O)c1ccncc1 | i | i | i | 0.92 | i | -10
CNc1ccccc1C(=O)OC(C)C(=O)Nc1ccc(Cl)cn1 (stereo not given) | i | i | 12* | / | i | -8
COc1cccc(Oc2ccc(C(F)(F)F)cc2NC(=O)C2=COCCO2)c1 | i | 10* | i | / | i | -8
CN(C)S(=O)(=O)Oc1ccsc1C(=O)Nc1ccccc1Cl | i | i | i | 0.74 | i | -10
CN1CC=C2C(C#N)=C(N)C(C#N)(C#N)[C@H](c3cccc(Cl)c3)C2C1 (stereo not given in full) | i | 8* | i | -0.01 | i | -11
CCOc1nc2cnccc2n(CC(=O)Nc2cccc(C)c2C)c1=O | i | i | i | / | i | -5
Cc1ccc(S(=O)(=O)N2CCCCC2)cc1NC(=O)CSc1ncnc2ccccc12 | i | i | i | -3.4 | i | -13
CN(C)c1ccc(N2C(=NC(=O)COc3ccccc3)SC3CS(=O)(=O)CC32)cc1 (stereo not given) | i | i | i | / | i | -8
O=C(NC(=S)Nc1nc2ccccc2s1)c1cccs1 | i | i | 54* | 72* | i | 52*
CC(=O)Sc1nc(-c2ccccc2)[nH]c1S(=O)(=O)c1ccc(C)cc1 | i | 10* | i | 0.15 | / | -7
O=C(Nc1cccnc1)Nc1cc(Cl)cc(Cl)c1 | i | i | i | -0.11 | i | -18
CN(CC(=O)NCCN1CCN(Cc2ccccc2)CC1)S(=O)(=O)c1cccc2nsnc12 | i | i | i | / | i | -13

High-throughput results from PubChem.
